According to ChEMBL document CHEMBL3085642, “Synthesis and evaluation of novel 4-nitropyrrole-based 1,3,4-oxadiazole derivatives as antimicrobial and anti-tubercular agents” (Eur J Med Chem, 2013):
≈ marks a conversion by molar mass, not a printed value.

Assays:
Vero = assay: Cytotoxicity against african green monkey Vero cells after 72 hrs by MTT assay; format: cell-based; conditions: Chlorocebus sabaeus
Method in brief: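 Vero cells were exposed to compounds for 72 h. Viability was measured by cellular conversion of MTT into formazan (non-radioactive proliferation assay), and the cytotoxic concentration was reported as IC50.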

[1] = test system: Mycobacterium tuberculosis; assay: Antitubercular activity against Mycobacterium tuberculosis H37Rv after 7 days by resazurin microtitre assay; format: functional; conditions: 168 h
Candida albicans [2] = assay: Antifungal activity against Candida albicans after 48 hrs by two fold agar dilution method; format: functional
Method in brief: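 Two-fold serial dilutions in DMSO were tested against C. albicans by agar dilution. Cultures were incubated for 48 h at 35 °C and growth was monitored. MIC was taken as the lowest concentration (highest dilution) that arrested fungal growth.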

Staphylococcus aureus [3] = assay: Antibacterial activity against methicillin-resistant Staphylococcus aureus ATCC 43866 by broth dilution method; format: functional
Staphylococcus aureus [4] = assay: Antibacterial activity against methicillin-susceptible Staphylococcus aureus ATCC 35556 by broth dilution method; format: functional
Klebsiella pneumoniae = assay: Antibacterial activity against Klebsiella pneumoniae by two fold broth dilution method; format: functional
Escherichia coli = assay: Antibacterial activity against Escherichia coli ATCC 25922 by two fold broth dilution method; format: functional
Bacillus spizizenii = assay: Antibacterial activity against Bacillus subtilis ATCC 6633 by two fold broth dilution method; format: functional
Staphylococcus aureus [5] = assay: Antibacterial activity against Staphylococcus aureus ATCC 25923 by two fold broth dilution method; format: functional
Staphylococcus aureus [6] = assay: Ratio of ciprofloxacin MIC to compound MIC against Staphylococcus aureus ATCC 25923; format: functional
Candida albicans [7] = assay: Ratio of ampotericin-B MIC to compound MIC against Candida albicans; format: functional

Compound | IC50 (Vero) [µM] | MIC [1] [µg/mL] | MIC (Candida albicans [2]) [µg/mL] | MIC (Staphylococcus aureus [3]) [µg/mL] | MIC (Staphylococcus aureus [4]) [µg/mL] | MIC (Klebsiella pneumoniae) [µg/mL] | MIC (Escherichia coli) [µg/mL] | MIC (Bacillus spizizenii) [µg/mL] | MIC (Staphylococcus aureus [5]) [µg/mL] | Ratio (Staphylococcus aureus [6]) | Ratio (Candida albicans [7])
O=[N+]([O-])c1c[nH]c(-c2nnc(-c3cccs3)o2)c1 | 418 | 87.1 (≈ 332 µM) | 6.25 (≈ 23.8 µM) | 3.12 (≈ 11.9 µM) | 3.12 (≈ 11.9 µM) | 25 (≈ 95.3 µM) | 1.56 (≈ 5.95 µM) | 1.56 (≈ 5.95 µM) | 1.56 (≈ 5.95 µM) |  | 
O=[N+]([O-])c1c[nH]c(-c2nnc(-c3ccccc3)o2)c1 | 423 | 56.3 (≈ 220 µM) | 12.5 (≈ 48.8 µM) | 3.12 (≈ 12.2 µM) | 1.56 (≈ 6.09 µM) | 25 (≈ 97.6 µM) | 6.25 (≈ 24.4 µM) | 3.12 (≈ 12.2 µM) | 3.12 (≈ 12.2 µM) |  | 
O=C(O)c1cn(C2CC2)c2cc(N3CCNCC3)c(F)cc2c1=O [CIPROFLOXACIN] |  |  |  | 3.12 (≈ 9.43 µM) | 1.56 (≈ 4.71 µM) | 1.56 (≈ 4.71 µM) |  | 1.56 (≈ 4.71 µM) | 1.56 (≈ 4.71 µM) |  | 
O=[N+]([O-])c1c[nH]c(-c2nnc(-c3ccccc3O)o2)c1 | 375 | 2.1 (≈ 7.71 µM) | 3.12 (≈ 11.5 µM) | 3.12 (≈ 11.5 µM) | 1.56 (≈ 5.73 µM) | 25 (≈ 91.8 µM) | 1.56 (≈ 5.73 µM) | 3.12 (≈ 11.5 µM) | 1.56 (≈ 5.73 µM) |  | 
O=[N+]([O-])c1c[nH]c(-c2nnc(-c3cccc([N+](=O)[O-])c3O)o2)c1 | 498 | 1.8 (≈ 5.67 µM) | 3.12 (≈ 9.85 µM) | 3.12 (≈ 9.85 µM) | 1.56 (≈ 4.92 µM) | 25 (≈ 78.8 µM) | 6.25 (≈ 19.7 µM) | 3.12 (≈ 9.85 µM) | 1.56 (≈ 4.92 µM) |  | 
Cn1cc([N+](=O)[O-])cc1-c1nnc(-c2cc3cc(Cl)ccc3[nH]2)o1 | 743 | 24 (≈ 69.8 µM) | 1.56 (≈ 4.54 µM) | 1.56 (≈ 4.54 µM) | 0.39 (≈ 1.13 µM) | 12.5 (≈ 36.4 µM) | 1.56 (≈ 4.54 µM) | 1.56 (≈ 4.54 µM) | 0.39 (≈ 1.13 µM) | 3 | 
O=[N+]([O-])c1c[nH]c(-c2nnc(C3CCCNC3)o2)c1 (stereo unspecified) | 318 | 12.5 (≈ 47.5 µM) | 3.12 (≈ 11.9 µM) | 3.12 (≈ 11.9 µM) | 1.56 (≈ 5.93 µM) | 25 (≈ 95 µM) | 3.12 (≈ 11.9 µM) | 3.12 (≈ 11.9 µM) | 1.56 (≈ 5.93 µM) |  | 
O=[N+]([O-])c1c[nH]c(-c2nnc(Cc3ccccc3F)o2)c1 | 620 | 0.46 (≈ 1.6 µM) | 3.12 (≈ 10.8 µM) | 3.12 (≈ 10.8 µM) | 1.56 (≈ 5.41 µM) | 25 (≈ 86.7 µM) | 1.56 (≈ 5.41 µM) | 1.56 (≈ 5.41 µM) | 1.56 (≈ 5.41 µM) |  | 
O=[N+]([O-])c1c[nH]c(-c2nnc(-c3cc4cc(Cl)ccc4[nH]3)o2)c1 | 329 | 3.4 (≈ 10.3 µM) | 3.12 (≈ 9.48 µM) | 3.12 (≈ 9.48 µM) | 1.56 (≈ 4.73 µM) | 25 (≈ 75.8 µM) | 1.56 (≈ 4.73 µM) | 3.12 (≈ 9.48 µM) | 1.56 (≈ 4.73 µM) |  | 
COc1cccc(OC)c1-c1nnc(-c2cc([N+](=O)[O-])c[nH]2)o1 | 170 | 5.4 (≈ 17.1 µM) | 3.12 (≈ 9.88 µM) | 3.12 (≈ 9.88 µM) | 1.56 (≈ 4.93 µM) | 25 (≈ 79 µM) | 3.12 (≈ 9.88 µM) | 3.12 (≈ 9.88 µM) | 1.56 (≈ 4.93 µM) |  | 
COc1ccc(-c2nnc(-c3cc([N+](=O)[O-])c[nH]3)o2)cc1 | 409 | 34 (≈ 119 µM) | 3.12 (≈ 10.9 µM) | 3.12 (≈ 10.9 µM) | 1.56 (≈ 5.45 µM) | 25 (≈ 87.3 µM) | 6.25 (≈ 21.8 µM) | 3.12 (≈ 10.9 µM) | 1.56 (≈ 5.45 µM) |  | 
N#Cc1ccc(-c2nnc(-c3cc([N+](=O)[O-])c[nH]3)o2)cc1 | 199 | 26.8 (≈ 95.3 µM) | 3.12 (≈ 11.1 µM) | 3.12 (≈ 11.1 µM) | 1.56 (≈ 5.55 µM) | 25 (≈ 88.9 µM) | 3.12 (≈ 11.1 µM) | 3.12 (≈ 11.1 µM) | 1.56 (≈ 5.55 µM) |  | 
O=[N+]([O-])c1c[nH]c(-c2nnc(C3(c4ccccc4)CC3)o2)c1 | 380 | 56.8 (≈ 192 µM) | 25 (≈ 84.4 µM) | 3.12 (≈ 10.5 µM) | 1.56 (≈ 5.27 µM) | 25 (≈ 84.4 µM) | 1.56 (≈ 5.27 µM) | 3.12 (≈ 10.5 µM) | 0.78 (≈ 2.63 µM) | 2 | 
Cc1ccc(-c2nnc(-c3cc([N+](=O)[O-])cn3C)o2)s1 | 98.3 |  | 1.56 (≈ 5.37 µM) | 1.56 (≈ 5.37 µM) | 1.56 (≈ 5.37 µM) | 12.5 (≈ 43.1 µM) | 6.25 (≈ 21.5 µM) | 1.56 (≈ 5.37 µM) | 0.78 (≈ 2.69 µM) | 2 | 2
COc1cc(/C=C/c2nnc(-c3cc([N+](=O)[O-])c[nH]3)o2)ccc1O | 220 | 23.7 (≈ 72.2 µM) | 25 (≈ 76.2 µM) | 3.12 (≈ 9.52 µM) | 1.56 (≈ 4.75 µM) | 100 (≈ 305 µM) | 3.12 (≈ 9.52 µM) | 3.12 (≈ 9.52 µM) | 3.12 (≈ 9.52 µM) |  | 
COc1cccc(-c2nnc(-c3cc([N+](=O)[O-])c[nH]3)o2)c1 | 429 | 13.5 (≈ 47.2 µM) | 3.12 (≈ 10.9 µM) | 3.12 (≈ 10.9 µM) | 1.56 (≈ 5.45 µM) | 25 (≈ 87.3 µM) | 3.12 (≈ 10.9 µM) | 3.12 (≈ 10.9 µM) | 1.56 (≈ 5.45 µM) |  | 
O=[N+]([O-])c1c[nH]c(-c2nnc(-c3ccco3)o2)c1 | 370 | 42.8 (≈ 174 µM) | 3.12 (≈ 12.7 µM) | 3.12 (≈ 12.7 µM) | 1.56 (≈ 6.34 µM) | 25 (≈ 102 µM) | 3.12 (≈ 12.7 µM) | 1.56 (≈ 6.34 µM) | 0.78 (≈ 3.17 µM) | 2 | 
O=[N+]([O-])c1c[nH]c(-c2nnc(Cc3ccc(F)c4ccccc34)o2)c1 | 229 | 64.8 (≈ 192 µM) | 3.12 (≈ 9.24 µM) | 3.12 (≈ 9.24 µM) | 1.56 (≈ 4.61 µM) | 25 (≈ 73.9 µM) | 3.12 (≈ 9.24 µM) | 3.12 (≈ 9.24 µM) | 1.56 (≈ 4.61 µM) |  | 
Cn1cc([N+](=O)[O-])cc1-c1nnc(-c2ccco2)o1 | 190 | 60.2 (≈ 231 µM) | 1.56 (≈ 6 µM) | 1.56 (≈ 6 µM) | 1.56 (≈ 6 µM) | 50 (≈ 192 µM) | 3.12 (≈ 12 µM) | 1.56 (≈ 6 µM) | 0.78 (≈ 3 µM) | 2 | 2
Cn1cc([N+](=O)[O-])cc1-c1nnc(-c2cccs2)o1 | 521 |  | 1.56 (≈ 5.65 µM) | 1.56 (≈ 5.65 µM) | 1.56 (≈ 5.65 µM) | 50 (≈ 181 µM) | 6.25 (≈ 22.6 µM) | 1.56 (≈ 5.65 µM) | 0.78 (≈ 2.82 µM) | 2 | 2
C[C@@H]1[C@H](O)[C@@H](C)/C=C/C=C/C=C/C=C/C=C/C=C/C=C/[C@H](O[C@@H]2O[C@H](C)[C@@H](O)[C@H](N)[C@@H]2O)C[C@@H]2O[C@](O)(C[C@@H](O)C[C@@H](O)[C@H](O)CC[C@@H](O)C[C@@H](O)CC(=O)O[C@H]1C)C[C@H](O)[C@H]2C(=O)O [AMPHOTERICIN B] |  |  | 3.12 (≈ 3.38 µM) |  |  |  |  |  |  |  | 
O=[N+]([O-])c1c[nH]c(-c2nnc(-c3ccccc3Br)o2)c1 | 190 | 0.81 (≈ 2.42 µM) | 3.12 (≈ 9.33 µM) | 3.12 (≈ 9.33 µM) | 1.56 (≈ 4.66 µM) | 25 (≈ 74.6 µM) | 1.56 (≈ 4.66 µM) | 1.56 (≈ 4.66 µM) | 1.56 (≈ 4.66 µM) |  | 
Cc1ccc(-c2nnc(-c3cc([N+](=O)[O-])c[nH]3)o2)s1 | 329 |  | 3.12 (≈ 11.3 µM) | 3.12 (≈ 11.3 µM) | 1.56 (≈ 5.65 µM) | 25 (≈ 90.5 µM) | 6.25 (≈ 22.6 µM) | 3.12 (≈ 11.3 µM) | 1.56 (≈ 5.65 µM) |  | 
O=[N+]([O-])c1c[nH]c(-c2nnc(-c3ccns3)o2)c1 | 532 | 62.7 (≈ 238 µM) | 3.12 (≈ 11.9 µM) | 3.12 (≈ 11.9 µM) | 1.56 (≈ 5.93 µM) | 25 (≈ 95 µM) | 6.25 (≈ 23.7 µM) | 3.12 (≈ 11.9 µM) | 1.56 (≈ 5.93 µM) |  | 
NNC(=O)c1ccncc1 [ISONIAZID] |  | 0.4 (≈ 2.92 µM) |  |  |  |  |  |  |  |  | 
